PfG6PD inh: PfG6PD (Plasmodium falciparum) enzyme inhibition | PfGluPho enzyme, NADPH resazurin-diaphorase fluorescence | actives 0.78% (n = 350,000) | inhibition, % at 20 µM | AID 504690;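 active = inhibition reaching at least a set limit at 20 µM in the primary screen, cut at about 59% in these data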
Diaphorase inh: diaphorase inhibition or chemical oxidation counter-screen | AID 1217 | diaphorase resazurin-to-resorufin fluorescence, NADH, 16 min; bacterial (C. kluyveri) enzyme, not human | actives 0.69% (n = 190,000) | inhibition, % at 20 µM;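 active = primary screen inhibition at 20 µM above a set limit, cut at about 50% in these data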
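Assay system – diaphorase enzyme from Clostridium kluyveri · Amount – diaphorase 0.14 U/mL (working solution) · Times – reaction incubation of 16 min at room temperature · Controls – No-NADH positive control and DMSO neutral control · Signal – resorufin fluorescence 544/590 nm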
HKDC1 inhibitor: HKDC1 (human) hexokinase inhibition | recombinant HKDC1, G6PDH/diaphorase resazurin coupled fluorescence | inhibition, % at 20 µM | actives 0.16% (n = 340,000);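 active = inhibition above about 35% when tested at 20 µM, limit read from the data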
Target sequence (Q2TB90 whole entry, looked up): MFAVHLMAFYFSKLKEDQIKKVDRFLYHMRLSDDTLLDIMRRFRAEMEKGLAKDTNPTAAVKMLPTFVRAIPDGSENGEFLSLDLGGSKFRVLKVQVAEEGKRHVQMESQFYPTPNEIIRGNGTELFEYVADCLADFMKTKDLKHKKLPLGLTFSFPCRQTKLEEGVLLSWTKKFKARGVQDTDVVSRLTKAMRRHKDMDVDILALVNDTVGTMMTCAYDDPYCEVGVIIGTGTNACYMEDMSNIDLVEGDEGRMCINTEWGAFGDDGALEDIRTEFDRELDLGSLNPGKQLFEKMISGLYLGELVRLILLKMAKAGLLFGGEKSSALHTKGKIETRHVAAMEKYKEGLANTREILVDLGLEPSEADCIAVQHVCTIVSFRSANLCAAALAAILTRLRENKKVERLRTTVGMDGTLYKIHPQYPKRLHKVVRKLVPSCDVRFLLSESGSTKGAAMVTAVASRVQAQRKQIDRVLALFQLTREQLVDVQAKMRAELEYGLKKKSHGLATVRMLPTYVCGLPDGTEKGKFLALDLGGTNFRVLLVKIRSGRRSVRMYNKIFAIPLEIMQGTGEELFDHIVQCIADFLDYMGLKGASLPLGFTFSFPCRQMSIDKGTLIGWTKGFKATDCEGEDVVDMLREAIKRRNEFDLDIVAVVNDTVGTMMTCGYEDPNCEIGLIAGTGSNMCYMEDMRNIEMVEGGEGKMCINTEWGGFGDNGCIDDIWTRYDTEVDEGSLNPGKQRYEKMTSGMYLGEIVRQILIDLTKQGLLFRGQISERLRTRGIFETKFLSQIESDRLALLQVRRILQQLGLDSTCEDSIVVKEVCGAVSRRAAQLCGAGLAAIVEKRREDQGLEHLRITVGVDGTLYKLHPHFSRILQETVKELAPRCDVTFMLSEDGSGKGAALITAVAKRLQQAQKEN
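Test system: HK5 enzyme. Quantity: 5 µg/mL HK5 final. Reagent: glucose and ATP substrates. Schedule: 90 min reaction incubation at room temperature, dark. Technique: resazurin-to-resorufin fluorescence via G6PDH and diaphorase coupling, 525/613 nm. Control set: DMSO wells with and without enzyme mix.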
G6PDH CS: inhibits Leuconostoc G6PDH, flagging false hits in G6PDH-based assays; AID 1020; actives 0.12% (n = 200,000); Purified L. mesenteroides G6PDH, diaphorase/resazurin coupled fluorescence, 45 min; inhibition, % at 5 µM; in the data active = inhibition above about 50%
Diaphorase act: counter-screen for diaphorase-based assays: diaphorase activators and chemical reducers; Diaphorase/resazurin coupled assay, resorufin fluorescence, 16 min; stronger effect = higher value; 1 = vehicle wells, 0 = NADH-free wells; activation factor at 20 µM; actives 0.005% (n = 190,000); AID 1229;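 active = diaphorase activity raised at least twofold by the compound at 20 µM; inactive = activation factor below 2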
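test system = bacterial diaphorase enzyme (C. kluyveri) | quantity = enzyme 0.07 U/mL final | reagent = NADH substrate 0.114 mM plus resazurin dye 0.1 mM, final | incubation = 16 min enzyme reaction, ambient temperature | buffer or medium = HEPES pH 7.4 buffer with MgCl2 and Tween 20 | signal = fluorescence of resorufin, 544 nm excitation, 590 nm emission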
HKDC1 act conf2: HKDC1 (human) activation, single-dose confirmed; shares compounds with HKDC1 inhibitor; actives 14% (n = 740); AID 504708; inhibition, % at 20 µM; recombinant HKDC1, G6PDH/diaphorase resazurin fluorescence; stronger effect = lower value;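 active = inhibition at or below a set negative limit, negative inhibition meaning the enzyme was activated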
Hits are given with their value; - = inactive; . = no result shown. Compounds with a hit are over-represented: about 1.3% of the library has one in this group of screens.

SMILES | PfG6PD inh | Diaphorase inh | HKDC1 inhibitor | G6PDH CS | Diaphorase act | HKDC1 act conf2
COc1cc(/C=C2\SC(=O)N(c3cccc(Cl)c3)C2=O)cc([N+](=O)[O-])c1O | - | 64.2 | 51.5 | - | - | -
CS(=O)(=O)c1ccc2nc(N)sc2c1 | - | - | - | - | - | .
CCOc1ccc(N(CC(=O)NCCSCc2ccc(Cl)cc2)S(C)(=O)=O)cc1 | - | . | - | . | . | .
Cc1cc(C)c2cc(C)c3nnc(SCC(=O)NCc4ccc5c(c4)OCO5)n3c2c1 | - | - | - | - | - | -
O=C(CNC(=O)c1ccccc1)NCC(=O)OCC(=O)c1ccc(F)cc1 | - | - | - | - | - | .
CCCC(=O)Nc1nc(-c2ccc(OC)cc2)cs1 | - | - | - | - | - | .
N#Cc1cnn2c(=O)[nH]cnc12 | - | . | . | . | . | .
COc1ccc(-n2c(C)cc(C(=O)CCl)c2C)cc1 | - | - | 35.2 | - | - | -
CCC[n+]1c2ccccc2cc2ccccc21 | - | . | 36.5 | . | . | -
CC(=O)c1ccc2c(c1)C1C=CCC1C(C(=O)O)N2 (stereo not drawn) | - | 77.1 | - | - | - | -
Cc1cccc2c(N=NC(=O)c3ccc(NS(=O)(=O)c4cccs4)cc3)c(O)[nH]c12 | - | . | 36.0 | . | . | -
CCC(c1ccccc1)C(CC)c1cc(O)c(O)c(O)c1 (stereo not drawn) | - | . | 42 | . | . | -
O=C(CSc1nnc(-c2cccnc2)s1)Nc1ccnc2ccccc12 | - | - | - | - | - | -
O=C1C(Cl)=C(NCc2cccnc2)C(=O)c2ccccc21 | - | . | - | . | . | -45.1
COc1cc(/C=C2\SC(=O)N(c3ccc(Cl)cc3)C2=O)cc([N+](=O)[O-])c1O | - | 82.4 | 44.4 | - | - | -
O=C(N/N=C/c1ccc[nH]1)c1sc2ccccc2c1Cl | - | - | - | - | - | -
COc1ccc(NC(=O)C2CCN(S(=O)(=O)c3cn(C)nc3C)CC2)cc1 | - | . | - | . | . | .
CCOc1ccc(C(=O)Nc2ccc(S(=O)(=O)Nc3nccc(C)n3)cc2)cc1OCC | - | . | - | . | . | .
CCCCNC(=O)c1sc(=S)n2c1[nH]c(=O)c1ccccc12 | - | 66.7 | 37.8 | - | - | -
CC(OC(=O)Cn1cnc2c1c(=O)n(C)c(=O)n2C)C(=O)N(C)c1ccccc1 (stereo not drawn) | - | . | - | . | . | .
Cc1ccc(/C=C/C(=O)c2ccc([N+](=O)[O-])o2)cc1 | - | . | 46.0 | . | . | -
C=CCN1C=C2C(=O)C(C)(OC(=O)C3CCCC3)C(=O)C(c3ccccc3)=C2C=C1CCCC(=O)OC (stereo not drawn) | - | . | - | . | . | .
CCCOc1ccc(/C=N/NC(=S)Nc2ccccc2[N+](=O)[O-])c(O)c1 | - | - | - | - | - | -47.6
O=c1nc(N/N=C/C=C/c2ccccc2)cn[nH]1 | - | . | - | . | . | .
Cc1cc(C)nc(Nc2n[nH]c(-c3ccc(C(C)(C)C)cc3)n2)n1 | - | - | - | - | - | -
SMILES | PfG6PD inh | Diaphorase inh | HKDC1 inhibitor | G6PDH CS | Diaphorase act | HKDC1 act conf2
COc1ccc(C(=O)Nc2nnc(S(=O)(=O)N(C)Cc3ccc(F)cc3)s2)cc1OC | - | . | - | . | . | .
CN(C)CC1CCC/C(=C\c2ccc(OC(=O)c3ccc(Cl)cc3)cc2)C1=O (stereo not drawn) | - | . | 36.6 | . | . | -
CCC(NC(=O)OCc1ccccc1)C(=O)Oc1ccc2ccc(=O)oc2c1 (stereo not drawn) | - | . | - | . | . | .
C[C@]12CC[C@H](O)CC1=CCC1C2CC[C@@]2(C)C1CC[C@@H]2NC(=O)[C@@H](N)Cc1cnc[nH]1 (stereo partly drawn) | - | . | - | . | . | .
COc1ccc(N2CCN(C(=O)CSc3nnc4c(C)cc5c(C)cc(C)cc5n34)CC2)cc1 | - | - | 43 | - | - | -
COC(=O)C1=C(C)N(C)C(=O)NC1c1c(OC)ccc2ccccc12 (stereo not drawn) | - | . | - | . | . | .
Cc1ccc(S(=O)(=O)N2CCN=C2SC(C)c2ccccc2)cc1 (stereo not drawn) | - | . | - | . | . | .
O=C(CSc1nnc(CCCN2C(=O)c3cccc4cccc(c34)C2=O)n1-c1ccccc1)N1CCN(CCO)CC1 | - | 58.8 | 42.4 | - | - | -
COC(=O)c1c(-c2cccnc2)csc1NC(=O)c1ccc2c(c1)OCO2 | - | . | - | . | . | .
NC(=O)c1ccc(Oc2cccc3cccnc23)c([N+](=O)[O-])c1 | - | - | - | - | - | .
Cc1cc(C)n2nc(SCc3nnc(SCc4ccccc4C)s3)nc2n1 | - | - | 52.6 | - | - | -
Cn1c(=O)c2c(ncn2CC(=O)Nc2cc(S(=O)(=O)N3CCCCC3)ccc2O)n(C)c1=O | - | . | - | . | . | .
COc1cc2c(cc1OC)C(CNC(=O)C=Cc1ccccc1)C2 (stereo not drawn) | - | . | . | . | . | .
COCCn1c(SCC(=O)Nc2cc(C)on2)nnc1-c1ccccc1 | - | . | - | . | . | .
Cc1cc(C)n2nc(SCc3nnc(SCc4ccccc4Cl)s3)nc2n1 | - | 58.1 | 40.8 | - | - | -
Cc1ccc(S(=O)(=O)N2C[C@H]3n4c(=O)ccc(=O)n4C[C@H](OC(=O)NCc4ccccc4)[C@@]3(O)C2)cc1 | - | . | . | . | . | .
CCCCC(=O)NC(c1ccc(N(CC)CC)cc1)c1ccc2cccnc2c1O (stereo not drawn) | - | . | - | . | . | -59.3
CC(Sc1ccc(S(=O)(=O)N2CCOCC2)cn1)C(=O)Nc1ccc(Cl)cc1Cl (stereo not drawn) | - | . | - | . | . | .
Cc1ccc(Cc2c(-c3ccccc3)nc3ccc(Br)cn23)cc1 | - | . | . | . | . | .
CCOc1ccc(CCNC(=O)c2ccc3c(=O)[nH]c4c(C(=O)NC(C)C)sc(=S)n4c3c2)cc1 | - | . | 40.6 | . | . | -
CC(=O)c1cccc(NC(=S)Nc2cccc3ccccc23)c1 | - | . | - | . | . | .
Cc1ccccc1Nc1nc(N)nc(CSc2nnc3sc4ccccc4n23)n1 | - | - | 35.9 | - | - | -
COC1=CC(=O)C(OC)=C(OC)C1=O | 120 | . | 76 | . | . | -
CCN(CC)S(=O)(=O)c1ccc(NC(=O)COC(=O)c2ccc(NC(=O)CC#N)cc2)cc1 | - | - | - | - | - | .
O=c1[nH][nH]c2c(N=Cc3ccccc3O)ccc(F)c12 | - | . | 37.7 | . | . | -
SMILES | PfG6PD inh | Diaphorase inh | HKDC1 inhibitor | G6PDH CS | Diaphorase act | HKDC1 act conf2
Cc1ccc(-n2nc(C)c3c2C(Br)C(C)(C)CC3=O)nc1 (stereo not drawn) | - | . | - | . | . | .
Oc1cc(CNC2CCCCC2)c(O)cc1CNC1CCCCC1 | 80.9 | . | - | . | . | -
O=C(O)C(Cc1ccccc1)N1C(=O)/C(=C/C=C/c2ccco2)SC1=S (stereo not drawn) | - | . | 37.0 | . | . | -
COc1ccc(C(=O)/C=C/Sc2nc3ccccc3o2)cc1 | - | . | 38 | . | . | -
C=C1c2cccc(C(F)(F)F)c2O[C@H](C(=O)OCC)[C@H]1OC | - | . | - | . | . | .
CCC(C)(C)NC(=O)C1CCC(CNS(=O)(=O)c2cccc3nsnc23)CC1 (stereo not drawn) | - | . | 51.3 | . | . | -
Cc1cc(C(=O)NNC(=O)[C@H](C)NC(=O)c2ccc(Br)cc2)c(C)o1 | - | . | - | . | . | .
CCc1ccc(NC(=O)CSc2nc3nc(C)cc(C)n3n2)cc1 | - | . | - | . | . | .

Compound activity as filed in PubChem.
